“And” between values parts separate entries of the source, which are not always exact repeats. Equal values may be shown once.
System: U2OS
Experiment: Multiplex assay against U2OS
Format: toxicity, cell-based
Conditions: human, number of replicates 2
In short: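 Per cents of healthy-nucleus cells form the tubulin, mitochondrial-mass and membrane-permeability phenotype values. Live cells were stained at seeding with Hoechst33342, BioTracker Green Microtubule Cytoskeleton Dye, MitoTracker Red and Annexin V Alexa Fluor 680. After compound addition they were imaged on a CQ1 microscope at 37°C and 5% CO2, and CellPathfinder machine-learning gating split them into Hoechst high-intensity objects or normal cells, normal cells into healthy, pyknosed or fragmented nuclei, and pyknosed cells into mitotic or apoptotic.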

[1] = 12 h, 1 µM, compound concentration 1 uM
[2] = 12 h, 10 µM, compound concentration 10 uM
[3] = 24 h, 1 µM, compound concentration 1 uM
[4] = 24 h, 10 µM, compound concentration 10 uM
[5] = 48 h, 1 µM, compound concentration 1 uM
[6] = 48 h, 10 µM, compound concentration 10 uM

## CC(C)c1cc(-c2ccc(F)c3ccccc23)nc(N)n1
[1]
  Population Apoptotic (%): 35% and 50%
  Population Fragmented Nuclei (%): 2% and 12%
  Population Healthy Nuclei (%): 88% and 81%
  Population Hoechst High Intensity Objects (%): 0%
  Population Membrane Permeable-Phenotype (%): 1% and 7%
  Population Mitochondria Different-Phenotype (%): 0%
  Population Mitotic Cells (%): 65% and 50%
  Population Normal (%): 100%
  Population Pyknosed Nuclei (%): 8% and 6%
  Population Tubulin-Different-Phenotype (%): 88% and 44%
[2]
  Population Apoptotic (%): 66% and 52%
  Population Healthy Nuclei (%): 52% and 84%
  Population Hoechst High Intensity Objects (%): 0%
  Population Mitotic Cells (%): 33% and 48%
  Population Normal (%): 100%
  Population Pyknosed Nuclei (%): 15% and 10%
  Population Tubulin-Different-Phenotype (%): 80% and 71%
[3]
  Population Fragmented Nuclei (%): 3% and 8%
  Population Healthy Nuclei (%): 86% and 82%
  Population Hoechst High Intensity Objects (%): 0%
  Population Membrane Permeable-Phenotype (%): 0% and 7%
  Population Mitochondria Different-Phenotype (%): 0%
  Population Mitotic Cells (%): 47% and 100%
  Population Normal (%): 100%
  Population Pyknosed Nuclei (%): 9% and 10%
  Population Tubulin-Different-Phenotype (%): 89% and 41%
[4]
  Population Apoptotic (%): 100% and 65%
  Population Healthy Nuclei (%): 58% and 86%
  Population Hoechst High Intensity Objects (%): 0%
  Population Membrane Permeable-Phenotype (%): 11% and 3%
  Population Mitochondria Different-Phenotype (%): 11% and 1%
  Population Normal (%): 100%
  Population Pyknosed Nuclei (%): 6% and 8%
  Population Tubulin-Different-Phenotype (%): 55% and 72%
[5]
  Population Fragmented Nuclei (%): 13% and 3%
  Population Healthy Nuclei (%): 83% and 90%
  Population Hoechst High Intensity Objects (%): 0%
  Population Membrane Permeable-Phenotype (%): 1% and 2%
  Population Mitochondria Different-Phenotype (%): 1% and 0%
  Population Mitotic Cells (%): 100% and 60%
  Population Normal (%): 100%
  Population Pyknosed Nuclei (%): 2% and 6%
  Population Tubulin-Different-Phenotype (%): 57% and 93%
[6]
  Population Apoptotic (%): 83% and 59%
  Population Healthy Nuclei (%): 62% and 90%
  Population Hoechst High Intensity Objects (%): 0%
  Population Mitotic Cells (%): 16% and 40%
  Population Normal (%): 100%
  Population Tubulin-Different-Phenotype (%): 60% and 84%

## O=C1NC(=NCc2cccs2)SC1=Cc1ccc2ncccc2c1
[1]
  Population Apoptotic (%): 100% and 60%
  Population Healthy Nuclei (%): 68% and 89%
  Population Hoechst High Intensity Objects (%): 0%
  Population Membrane Permeable-Phenotype (%): 0% and 1%
  Population Mitochondria Different-Phenotype (%): 0% and 1%
  Population Normal (%): 100%
  Population Pyknosed Nuclei (%): 9% and 6%
  Population Tubulin-Different-Phenotype (%): 59% and 88%
[2]
  Population Apoptotic (%): 71% and 81%
  Population Healthy Nuclei (%): 57% and 85%
  Population Hoechst High Intensity Objects (%): 0%
  Population Membrane Permeable-Phenotype (%): 5% and 7%
  Population Mitochondria Different-Phenotype (%): 0% and 4%
  Population Mitotic Cells (%): 28% and 18%
  Population Normal (%): 100%
  Population Pyknosed Nuclei (%): 21% and 8%
  Population Tubulin-Different-Phenotype (%): 31% and 33%
[3]
  Population Apoptotic (%): 63% and 61%
  Population Fragmented Nuclei (%): 11% and 4%
  Population Healthy Nuclei (%): 66% and 89%
  Population Hoechst High Intensity Objects (%): 0%
  Population Membrane Permeable-Phenotype (%): 5% and 0%
  Population Mitochondria Different-Phenotype (%): 0%
  Population Mitotic Cells (%): 36% and 38%
  Population Normal (%): 100%
  Population Tubulin-Different-Phenotype (%): 67% and 82%
[4]
  Population Apoptotic (%): 100% and 75%
  Population Healthy Nuclei (%): 56% and 79%
  Population Hoechst High Intensity Objects (%): 0%
  Population Membrane Permeable-Phenotype (%): 0% and 3%
  Population Mitochondria Different-Phenotype (%): 0% and 4%
  Population Mitotic Cells (%): 0% and 25%
  Population Normal (%): 100%
  Population Pyknosed Nuclei (%): 26% and 15%
  Population Tubulin-Different-Phenotype (%): 26% and 41%
[5]
  Population Apoptotic (%): 92% and 73%
  Population Healthy Nuclei (%): 57% and 88%
  Population Hoechst High Intensity Objects (%): 0%
  Population Membrane Permeable-Phenotype (%): 4% and 2%
  Population Mitochondria Different-Phenotype (%): 0%
  Population Normal (%): 100%
  Population Tubulin-Different-Phenotype (%): 70% and 90%
[6]
  Population Apoptotic (%): 84%
  Population Fragmented Nuclei (%): 17% and 12%
  Population Healthy Nuclei (%): 36% and 60%
  Population Hoechst High Intensity Objects (%): 2% and 0%
  Population Membrane Permeable-Phenotype (%): 6% and 4%
  Population Mitotic Cells (%): 15%
  Population Normal (%): 97% and 100%
  Population Pyknosed Nuclei (%): 46% and 26%
  Population Tubulin-Different-Phenotype (%): 60% and 55%

## O=C1Nc2ccc(C(=O)c3ccco3)cc2C1=Cc1cc(Cl)c(O)c(Cl)c1 [GW406108X]
[1]
  Population Apoptotic (%): 25% and 65%
  Population Fragmented Nuclei (%): 11% and 2%
  Population Healthy Nuclei (%): 76% and 87%
  Population Hoechst High Intensity Objects (%): 0%
  Population Membrane Permeable-Phenotype (%): 3% and 0%
  Population Mitochondria Different-Phenotype (%): 0%
  Population Mitotic Cells (%): 75% and 34%
  Population Normal (%): 100%
  Population Pyknosed Nuclei (%): 11% and 9%
  Population Tubulin-Different-Phenotype (%): 76% and 82%
[2]
  Population Apoptotic (%): 83% and 47%
  Population Fragmented Nuclei (%): 12% and 4%
  Population Healthy Nuclei (%): 69% and 85%
  Population Hoechst High Intensity Objects (%): 0%
  Population Membrane Permeable-Phenotype (%): 0% and 1%
  Population Mitochondria Different-Phenotype (%): 0%
  Population Normal (%): 100%
  Population Pyknosed Nuclei (%): 18% and 10%
  Population Tubulin-Different-Phenotype (%): 52% and 87%
[3]
  Population Apoptotic (%): 40% and 64%
  Population Fragmented Nuclei (%): 4% and 2%
  Population Healthy Nuclei (%): 85% and 88%
  Population Hoechst High Intensity Objects (%): 0%
  Population Membrane Permeable-Phenotype (%): 10% and 1%
  Population Mitochondria Different-Phenotype (%): 2% and 0%
  Population Mitotic Cells (%): 60% and 35%
  Population Normal (%): 100%
  Population Pyknosed Nuclei (%): 10% and 8%
  Population Tubulin-Different-Phenotype (%): 75% and 79%
[4]
  Population Apoptotic (%): 87% and 43%
  Population Fragmented Nuclei (%): 8% and 5%
  Population Healthy Nuclei (%): 73% and 82%
  Population Hoechst High Intensity Objects (%): 0%
  Population Membrane Permeable-Phenotype (%): 0% and 1%
  Population Mitochondria Different-Phenotype (%): 0%
  Population Normal (%): 100%
  Population Pyknosed Nuclei (%): 17% and 12%
  Population Tubulin-Different-Phenotype (%): 51% and 90%
[5]
  Population Apoptotic (%): 33% and 48%
  Population Fragmented Nuclei (%): 6% and 1%
  Population Healthy Nuclei (%): 79% and 89%
  Population Hoechst High Intensity Objects (%): 0%
  Population Membrane Permeable-Phenotype (%): 2% and 1%
  Population Mitochondria Different-Phenotype (%): 2% and 0%
  Population Mitotic Cells (%): 66% and 51%
  Population Normal (%): 100% and 99%
  Population Pyknosed Nuclei (%): 13% and 8%
  Population Tubulin-Different-Phenotype (%): 85% and 83%
[6]
  Population Apoptotic (%): 90% and 51%
  Population Fragmented Nuclei (%): 1% and 6%
  Population Healthy Nuclei (%): 79% and 83%
  Population Hoechst High Intensity Objects (%): 0%
  Population Membrane Permeable-Phenotype (%): 2%
  Population Mitochondria Different-Phenotype (%): 2% and 1%
  Population Normal (%): 100%
  Population Pyknosed Nuclei (%): 18% and 10%
  Population Tubulin-Different-Phenotype (%): 66% and 90%

## CC(=O)O[C@H]1C(=O)[C@@]2(C)[C@H]([C@H](OC(=O)c3ccccc3)[C@]3(O)C[C@H](OC(=O)[C@H](O)[C@@H](NC(=O)c4ccccc4)c4ccccc4)C(C)=C1C3(C)C)[C@]1(OC(C)=O)CO[C@@H]1C[C@@H]2O [PACLITAXEL]
[2]
  Population Apoptotic (%): 75% and 81% and 77%
  Population Healthy Nuclei (%): 47% and 63% and 72% and 76%
  Population Hoechst High Intensity Objects (%): 0%
  Population Membrane Permeable-Phenotype (%): 6% and 3% and 4%
  Population Mitochondria Different-Phenotype (%): 12% and 10% and 16% and 15%
  Population Mitotic Cells (%): 25% and 18% and 22%
  Population Normal (%): 100% and 99%
  Population Pyknosed Nuclei (%): 11% and 18% and 15% and 13%
  Population Tubulin-Different-Phenotype (%): 33% [middle of 4 runs]
[4]
  Population Apoptotic (%): 72% and 57% and 74% and 78%
  Population Healthy Nuclei (%): 33% and 55% and 66% and 65%
  Population Hoechst High Intensity Objects (%): 2% and 0%
  Population Membrane Permeable-Phenotype (%): 7% and 3%
  Population Mitochondria Different-Phenotype (%): 27% [middle of 4 runs]
  Population Mitotic Cells (%): 27% and 42% and 26% and 21%
  Population Normal (%): 97% and 100% and 99%
  Population Pyknosed Nuclei (%): 26% and 25% and 20%
  Population Tubulin-Different-Phenotype (%): 21% and 19% and 36%
[6]
  Population Apoptotic (%): 77% and 76% and 90% and 93%
  Population Healthy Nuclei (%): 33% and 30% and 56% and 60%
  Population Hoechst High Intensity Objects (%): 0%
  Population Mitochondria Different-Phenotype (%): 38% and 42% and 41%
  Population Normal (%): 100% and 99%
  Population Pyknosed Nuclei (%): 35% and 28% and 32%
  Population Tubulin-Different-Phenotype (%): 33% and 28% and 32% and 41%

Reference: ChEMBL document CHEMBL5303300, “EUbOPEN Chemogenomics Library - Multiplex” (2023)
